Here are results for 10 molecules from ChEMBL document CHEMBL4732146, “Nitric oxide-donating and reactive oxygen species-responsive prochelators based on 8-hydroxyquinoline as anticancer agents” (Eur J Med Chem, 2021).

pIC50: −log10 of the molar value. Calls of active or inactive are those of the source. The rule behind the calls is not given here.

The nature of series [1]: Stability of compound in pH 10 PBS buffer measured after 5 to 24 hrs by RP-HPLC analysis. It counts as physicochemical. To be noted: time 5-24 hrs. An outline of the steps:
(§1)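 Compound (1 µM) stirred at 37 °C either in PBS (pH 5.0, 7.4 or 10.0) containing 5% DMSO or in DMEM with 10% FBS. Aliquots were analysed by RP-HPLC (0.1% TFA water/methanol gradient, 256 nm) for remaining intact compound, up to 24 h.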

Series [2] is described as follows: Cytotoxicity against human H6C7 cells assessed as reduction in cell viability measured after 48 hrs by MTT assay. It counts as cell-based. To be noted: H6C7, 48 h. Put shortly:
(§2)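 Cells seeded 6 × 10⁴ per well, cultured 24 h at 37 °C under 5% CO₂, then exposed to compound for 48 h, with or without 50 µM CuCl₂ or FeCl₃ co-incubation. MTT added for 4 h at 37 °C, formazan dissolved in DMSO, A490 read. IC50 reported as mean (SD), n = 3.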

Series [3] in a line: Stability of compound in DMEM with 10% fetal bovine serum measured after 5 to 24 hrs by RP-HPLC analysis. Format: cell-free. The settings on record: time 5-24 hrs. Put shortly:
as §1

The test system of series [4] is PANC-1. As to the kind of experiment: Cytotoxicity against human PANC-1 cells assessed as reduction in cell viability measured after 48 hrs in presence of FeCl3 by MTT assay. Format: functional, cell-based. To be noted: PANC-1, 48 h. Put shortly:
as §2

Series [5] has as its system PANC-1. As to the kind of experiment: Cytotoxicity against human PANC-1 cells assessed as reduction in cell viability measured after 48 hrs by MTT assay. It counts as functional, cell-based. To be noted: PANC-1, 48 h. Put shortly: as §2
Series [6] has as its system SW1990. As to the kind of experiment: Cytotoxicity against human SW1990 cells assessed as reduction in cell viability measured after 48 hrs in presence of CuCl2 by MTT assay. It counts as functional, cell-based. The settings on record: SW1990, 48 h. Put shortly: as §2
Series [7] has as its system SW1990. Description: Cytotoxicity against human SW1990 cells assessed as reduction in cell viability measured after 48 hrs by MTT assay. Format: functional, cell-based. The settings on record: SW1990, 48 h. Put shortly: as §2
Series [8] in a line: Stability of compound in pH 7.4 PBS buffer measured after 5 to 24 hrs by RP-HPLC analysis. To be noted: time 5-24 hrs. Format: physicochemical. An outline of the steps: as §1
A short description of series [9]: Cytotoxicity against human RWPE2 cells assessed as reduction in cell viability measured after 48 hrs by MTT assay. Format: cell-based. To be noted: RWPE2, 48 h. Put shortly: as §2
The test system of series [10] is SW1990. Description: Cytotoxicity against human SW1990 cells assessed as reduction in cell viability measured after 48 hrs in presence of FeCl3 by MTT assay. It counts as functional, cell-based. To be noted: SW1990, 48 h. Put shortly:
as §2

A short description of series [11]: Stability of compound in pH 5 PBS buffer measured after 5 to 24 hrs by RP-HPLC analysis. Format: physicochemical. To be noted: time 5-24 hrs. An outline of the steps: as §1
Series [12] has as its system PANC-1. As to the kind of experiment: Cytotoxicity against human PANC-1 cells assessed as reduction in cell viability measured after 48 hrs in presence of CuCl2 by MTT assay. It counts as functional, cell-based. The settings on record: PANC-1, 48 h. Put shortly: as §2
The test system of series [13] is PANC-1. As to the kind of experiment: Cytotoxicity against human PANC-1 cells assessed as reduction in cell viability at 20 uM measured after 48 hrs by MTT assay relative to control. It counts as functional. Put shortly: (§3)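 MTT assay with 48 h compound exposure at 10 or 20 µM. Cells seeded 6 × 10⁴ per well and grown 24 h beforehand. MTT 4 h, DMSO solubilisation, A490 read. Percent cell death given as mean ± SD, n = 3.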

Another series has as its system HeLa. As to the kind of experiment: Cytotoxicity against human HeLa cells assessed as reduction in cell viability at 10 to 20 uM measured after 48 hrs by MTT assay. Format: functional, cell-based. The settings on record: dose 10-20 µM.
In series [14] the test system is PANC-1. As to the kind of experiment: Cytotoxicity against human PANC-1 cells assessed as reduction in cell viability at 10 uM measured after 48 hrs by MTT assay. It counts as functional, cell-based. Put shortly: as §3
A short description of series [15]: Metal chelating activity assessed as compound-Fe3+ complex formation measured after 40 mins by calcein dye based fluorescence assay. The settings on record: dose 10-50 µM. An outline of the steps: (§4)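 Calcein (10 µM) in 50 mM HEPES was quenched by 10 µM CuCl₂ (or FeCl₃ for the Fe³⁺ arm). Chelator was added from DMSO stock to a final 10 or 50 µM and incubated 40 min at room temperature. Recovery rate was calculated from fluorescence (λex 485 / λem 520 nm); n = 3.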

Another series concerns A549. As to the kind of experiment: Cytotoxicity against human A549 cells assessed as reduction in cell viability at 10 to 20 uM measured after 48 hrs by MTT assay. It counts as functional, cell-based. The settings on record: dose 10-20 µM.
The subject of a further series is MCF7. As to the kind of experiment: Cytotoxicity against human MCF7 cells assessed as reduction in cell viability at 10 to 20 uM measured after 48 hrs by MTT assay. It counts as functional, cell-based. To be noted: dose 10-20 µM. An outline of the steps:
as §3

Series [16] can be described thus: Metal chelating activity assessed as compound-Cu2+ complex formation measured after 40 mins by calcein dye based fluorescence assay. To be noted: dose 10-50 µM. An outline of the steps:
as §4

A further series deals with HepG2. As to the kind of experiment: Cytotoxicity against human HepG2 cells assessed as reduction in cell viability at 10 to 20 uM measured after 48 hrs by MTT assay. To be noted: dose 10-20 µM. Format: functional, cell-based. Put shortly: as §3
The subject of series [17] is SW1990. Description: Cytotoxicity against human SW1990 cells assessed as reduction in cell viability at 10 to 20 uM measured after 48 hrs by MTT assay. To be noted: dose 10-20 µM. Format: functional, cell-based. Put shortly:
as §3

Series [18] concerns SW1990. Description: Induction of apoptosis in human SW1990 cells at 12 uM measured after 24 hrs by Annexin V-FITC/propidium iodide staining based flow cytometry. It counts as functional, cell-based. An outline of the steps: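 SW1990 cells seeded 5 × 10⁵ per well and grown 24 h, then treated 24 h at 8 or 12 µM. Optional 1 h pretreatment with 20 mM NAC or 50 µM carboxyl-PTIO before 12 µM treatment. Cells stained with annexin V-FITC 15 min and PI 5 min at room temperature in the dark, then analysed by flow cytometry. Mean ± SD, n = 3.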

For `CC1(C)OB(c2ccc(COc3cccc4ccc(C(=O)N5CCC(Oc6no[n+]([O-])c6S(=O)(=O)c6ccccc6)CC5)nc34)cc2)OC1(C)C`, the Stabilty entry in series [1], in series [8] and in series [11] was “Stable” in each case. Moreover, the pIC50 is 4.47 in series [2]; 4.42 with PANC-1 [4]; 4.88 in the series on PANC-1 [5]; 5.54 in the series with SW1990 [6]; 4.92 with SW1990 [7]; 4.54 in series [9]. For the same molecule, the results for the negative-log IC50 (pIC50) in the series with SW1990 [10] and in the series with PANC-1 [12] were 4.47 and 5.46, respectively. Also, the Stability entry in series [3] is listed as “Stable”.

For `CC1(C)OB(c2ccc(COc3cccc4ccc(C(=O)NCCCOc5no[n+]([O-])c5S(=O)(=O)c5ccccc5)nc34)cc2)OC1(C)C`, the Stabilty entry in [1], in series [8] and in [11] was “Stable” each time. Moreover, the pIC50 in series [2] is 4.39; with PANC-1 [4], 4.60; in the series with PANC-1 [5] it was 4.77; with SW1990 [6], 5.49; with SW1990 [7], 4.80; in series [9] it was 4.40. In addition, the pIC50 is 4.68 in the series with SW1990 [10] and 5.31 in the series with PANC-1 [12]. Moreover, in [3], the Stability entry was “Stable”.

`O=C(/C=C/c1ccc2cccc(O)c2n1)NCCOc1no[n+]([O-])c1S(=O)(=O)c1ccccc1`: the result with PANC-1 [13], with HeLa, in the series on PANC-1 [14], with A549, with MCF7 and with HepG2 was Active. Besides, the Activity entry in series [15] and in series [16] was “Dose-dependent effect” throughout.

In the case of `O=C(NCCCOc1no[n+]([O-])c1S(=O)(=O)c1ccccc1)c1ccc2cccc(OCc3ccccc3)c2n1`, in the series on SW1990 [17], the result was inactive. Besides, the result with SW1990 [18] was Active.

As to `O=C(c1ccc2cccc(O)c2n1)N1CCN(CCOc2no[n+]([O-])c2S(=O)(=O)c2ccccc2)CC1`, the result with PANC-1 [13], in the series on HeLa, with PANC-1 [14], in the series with A549, with MCF7 and in the series on HepG2 was Active. Besides, the Activity result in [15] and in [16] was “Dose-dependent effect” each time.

Turning to `O=C(/C=C\c1ccc2cccc(O)c2n1)N1CCN(CCOc2no[n+]([O-])c2S(=O)(=O)c2ccccc2)CC1`, the result in the series on PANC-1 [13], in the series on HeLa, in the series on PANC-1 [14], with A549, in the series with MCF7 and in the series with HepG2 was Active. Moreover, the Activity result in [15] and in series [16] was “Dose-dependent effect” each time.

Turning to `O=C(/C=C/c1ccc2cccc(O)c2n1)NCCCOc1no[n+]([O-])c1S(=O)(=O)c1ccccc1`, the outcome in the series on PANC-1 [13], in the series with HeLa, in the series with PANC-1 [14], with A549, in the series with MCF7 and in the series with HepG2 was Active. Further, the Activity entry in series [15] and in series [16] was “Dose-dependent effect” in each case.

Turning to `O=C(/C=C\c1ccc2cccc(O)c2n1)N1CCC(Oc2no[n+]([O-])c2S(=O)(=O)c2ccccc2)CC1`, the result in the series on PANC-1 [13], in the series on HeLa, in the series on PANC-1 [14], with A549, with MCF7 and with HepG2 was Active. In addition, the Activity entry in series [15] and in series [16] was “Dose-dependent effect” in each case.

For the molecule `O=C(NCCOc1no[n+]([O-])c1S(=O)(=O)c1ccccc1)c1ccc2cccc(O)c2n1`, the outcome in the series with PANC-1 [13], with HeLa, with PANC-1 [14], in the series on A549, in the series with MCF7 and in the series with HepG2 was Active. Moreover, the Activity result in [15] and in series [16] was “Dose-dependent effect” each time.

Regarding `O=C(c1ccc2cccc(OCc3ccc(B(O)O)cc3)c2n1)N1CCC(Oc2no[n+]([O-])c2S(=O)(=O)c2ccccc2)CC1`, the Stabilty result in series [1], in [8] and in series [11] was “Stable” each time. Further, the negative-log IC50 (pIC50) in [2] is less than 4.30; in the series with PANC-1 [4], 4.69; with PANC-1 [5], 4.78; with SW1990 [6], 5.52; in the series with SW1990 [7] it was 4.89; in [9], 4.52. Besides, the pIC50 with SW1990 [10] was 4.73; with PANC-1 [12], 5.57. In addition, the Stability entry in series [3] is recorded as “Stable”.
